Screening results: PubChem, several laboratories
Hits are enriched below; roughly 6.4% of the tested compounds scored in any of these assays.
CHOP inhibitor – inhibitors of CHOP induction in ER stress response; 220,000 compounds, 3.8% hits; CHO-K1 CHOP-promoter luciferase, tunicamycin-induced, 15-18 h; inhibition, % at 10 µM;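 active means compounds that reduced the stress-induced luciferase reporter signal by more than about 70% of percent inhibition, limit read from the data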
TbMetRS inhib – blocks T. brucei methionyl-tRNA synthetase activity; purified T. brucei MetRS, ATP depletion, Kinase-Glo luminescence; inhibition, % at 11.9 µM; 360,000 compounds, 0.4% hits;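 active means inhibition above a per-plate cutoff of the control wells' mean inhibition plus 3 SD, cut at about 5.5% in these data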
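System: purified T. brucei MetRS enzyme / Detection: Kinase-Glo luciferase luminescence reporting remaining unconsumed ATP / Medium: HEPES buffer with MgCl2, KCl, DTT, spermine, BSA, pyrophosphatase / Replication: singlicate, one well per compound / Evaluation: percent inhibition relative to median high and low control wells / Schedule: 2 h aminoacylation at 25 °C after 15 min preincubation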
WT yeast gro inh – growth inhibition of WT yeast, mitochondrial fusion screen. mitochondrial fusion phenotypic screen, WT strain. inhibition, % at 10 µM. 190,000 compounds, 2.1% hits. AID 1362; in the data active means inhibition above about 58%; tested in S. cerevisiae
EBV gp42 inh – blocks Epstein-Barr virus glycoprotein 42 binding. Q1HVG2. Fluorescence polarization binding assay, mP read-out. inhibition, % (tested at 21.74 µM). 220,000 compounds, 0.42% hits; in the data active means inhibition above about 50%
Target sequence (Q1HVG2 whole entry, looked up): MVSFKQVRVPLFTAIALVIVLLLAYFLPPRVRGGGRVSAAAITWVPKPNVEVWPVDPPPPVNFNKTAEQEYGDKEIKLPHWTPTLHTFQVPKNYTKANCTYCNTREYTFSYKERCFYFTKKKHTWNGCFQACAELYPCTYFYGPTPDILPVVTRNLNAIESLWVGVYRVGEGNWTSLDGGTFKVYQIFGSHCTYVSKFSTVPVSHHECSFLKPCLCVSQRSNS
NR3A LBD binder – NR3A (human) ligand-binding domain modulation; NR3A LBD differential scanning fluorimetry, Tm shift; 0% = protein alone, 100% = glycine-bound protein; Tm shift relative to glycine control, % at 25 µM; 340,000 compounds, 2.5% hits; AID 1259313;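 active means melting temperature shift of at least 10% of the positive control shift, at one fixed dose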
MPTP inh – inhibitors of mitochondrial permeability transition pore. inhibition, % at 10 µM. isolated mouse mitochondria, Ca2+ swelling absorbance, 30 min. 360,000 compounds, 1.4% hits. AID 602449;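 active means inhibition of 50% or more, scaled per plate between neutral and stimulator controls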
Rh123 counter – Rhodamine 123 counter-screen of mitochondrial pore hits; shares compounds with MPTP inh; isolated mitochondria, membrane potential, Rhodamine 123 fluorescence; inhibition, % at 10 µM; 5,000 compounds, 78% hits; AID 624504; in the data active means inhibition above about 22%
MPTP swell DR – MPTP inhibition, dose response swelling confirmation; isolated mitochondria swelling, absorbance; IC50, µM; AID 651561; shares compounds with MPTP inh; 780 compounds, 58% hits; in the data active means IC50 below about 20 µM
MPTP counter DR – counter-screen for mitochondrial permeability transition pore inhibitors, dose response. 780 compounds, 49% hits. IC50, µM. isolated mitochondria counterscreen, fluorescence read-out. shares compounds with MPTP inh; in the data active means IC50 below about 80 µM
Large screens that a line does not name were inactive (follow-up assays come after a bar, where shown).

CCc1nc(SCC(=O)O)c2c3c(sc2n1)COC(C)(C)C3	none (no result: CHOP inhibitor, WT yeast gro inh, EBV gp42 inh)
Cc1ccc(OCC(=O)Nc2ccncc2)c(C)c1	MPTP inh 73.3 (no result: CHOP inhibitor, WT yeast gro inh, EBV gp42 inh) | Rh123 counter 47.7
CCOc1cc(/C=C(/C#N)C(=O)Nc2ccc(OC)cc2)ccc1OCc1ccc(C(=O)O)cc1	none (no result: CHOP inhibitor, WT yeast gro inh, EBV gp42 inh)
Cc1cccc(C(=O)NC(=S)NNC(=O)COc2c(C)cccc2C)c1	MPTP inh 87 | Rh123 counter inactive | MPTP swell DR 6.7 | MPTP counter DR 39
O=C(Nc1ccc(F)cc1)C(Sc1nc2ccccc2[nH]1)c1ccccc1 (stereo not given)	MPTP inh 97 | Rh123 counter 87
Cc1cc(NC(=O)CSc2nnc(Nc3ccccc3)s2)no1	none
COc1ccc(NC(=O)Nc2cccs2)cc1Cl	NR3A LBD binder 30, MPTP inh 74 | Rh123 counter 80
Oc1ccccc1-c1n[nH]c(-c2ccccc2O)n1	NR3A LBD binder 23, MPTP inh 87 (no result: CHOP inhibitor, WT yeast gro inh, EBV gp42 inh) | Rh123 counter 84
Cn1c(=O)c2[nH]c(CCCCCCCCc3nc4ccccc4[nH]3)nc2n(C)c1=O	MPTP inh 102 (no result: CHOP inhibitor, WT yeast gro inh, EBV gp42 inh) | Rh123 counter 94
CN(Cc1nccn1C)C(=O)c1cc(COc2ccc3ncccc3c2)on1	MPTP inh 70 | Rh123 counter inactive | MPTP swell DR 19 | MPTP counter DR 46
COc1ccc2oc(C(=O)OC(C)C(=O)NC3(C#N)CCCCC3)c(C)c2c1 (stereo not given)	none (no result: CHOP inhibitor, WT yeast gro inh, EBV gp42 inh)
Cc1sc2nc(CSc3ncn[nH]3)[nH]c(=O)c2c1C	none
COc1cc(N=Nc2ccc(C)cc2S(N)(=O)=O)c(C)cc1N	none (no result: CHOP inhibitor, WT yeast gro inh, EBV gp42 inh)
O=Cc1[nH]c2ccccc2c1N(C(=O)CCl)c1ccc([N+](=O)[O-])cc1	none (no result: WT yeast gro inh)
Cc1[nH]c2ccccc2c1C(=O)CN1CCN(C/C=C/c2ccccc2)CC1	MPTP inh 65 | Rh123 counter inactive | MPTP swell DR 17 | MPTP counter DR 52
FC(F)(F)Oc1ccc(NC(=S)Nc2ccc(OC(F)(F)F)cc2)cc1	MPTP inh 95 (no result: WT yeast gro inh) | Rh123 counter 71
O=C(CNC(=O)c1ccc(-c2ccccc2)cc1)OCc1ccc(Br)cc1	none
CC(C)(C#CCN1CCCCC1)OCCOC(c1ccccc1)c1ccccc1	CHOP inhibitor 77, MPTP inh 77 | Rh123 counter inactive | MPTP swell DR 20 | MPTP counter DR 20
CCOC(=O)c1ccc(NC(=O)CCc2nc(-c3ccc(Cl)cc3)no2)cc1	CHOP inhibitor 72.8, MPTP inh 97.3 | Rh123 counter 81.0
Oc1ccccc1N=Nc1nc(-c2ccccc2)c(-c2ccccc2)[nH]1	MPTP inh 76 | Rh123 counter 54
Cn1c(C(=O)N2CCN(c3ccc([N+](=O)[O-])cc3)CC2)cc2c(=O)[nH]c3ccccc3c21	none
Cc1cc(CN(C)C(=O)c2cc(COc3ccc4ncccc4c3)on2)on1	MPTP inh 96 | Rh123 counter 73
O=C(CC1CCS(=O)(=O)C1)NC1CCCCC1 (stereo not given)	none
CCOC(=O)C1CCN(C(=O)Nc2cc(Cl)cc(Cl)c2)CC1	MPTP inh 78 (no result: WT yeast gro inh) | Rh123 counter 92
O=C(c1cc(COc2ccc3ncccc3c2)on1)N1CCC(O)CC1	none
Cc1noc(/C=C/c2cccnc2)c1[N+](=O)[O-]	none (no result: CHOP inhibitor, WT yeast gro inh, EBV gp42 inh)
Cc1ccccc1CN(CC(=O)Nc1cccc([N+](=O)[O-])c1)S(=O)(=O)c1ccc(Cl)cc1	MPTP inh 89 | Rh123 counter 80
COc1ccc(NC(=O)Cn2nnc(C(=O)NCc3ccc(C)cc3)c2N)cc1OC	none (no result: CHOP inhibitor, WT yeast gro inh, EBV gp42 inh)
C#CCO[C@@H]1C[C@H](n2cnc3c(NC(=O)c4ccccc4)ncnc32)O[C@@H]1CO	none (no result: WT yeast gro inh)
N#Cc1cccc(NC(=O)Nc2cccs2)c1	MPTP inh 86 | Rh123 counter 106
COc1ccc(CCN2C(=O)CSC2=Nc2ccc(C(C)C)cc2)cc1OC	MPTP inh 90 (no result: WT yeast gro inh) | Rh123 counter 94
CS(=O)(=O)N(CC(=O)Nc1ccccc1)Cc1ccc(Cl)cc1	none
COCCCn1c(=NC(C)=O)c(C#N)cc2c(=O)n3cccc(C)c3nc21	none (no result: WT yeast gro inh)
COc1ccc(Cl)cc1N(C(=O)Nc1cccc(Cl)c1)C1=NCC(C)S1 (stereo not given)	MPTP inh 92 | Rh123 counter 89
Oc1cc(NCc2ccc(F)cc2)cc2cccnc12	none (no result: CHOP inhibitor, WT yeast gro inh, EBV gp42 inh)
CN(C)S(=O)(=O)n1cc(/C=C(\NC(=O)c2ccccc2Cl)C(=O)NCCCN2CCOCC2)c2ccccc21	none (no result: CHOP inhibitor, WT yeast gro inh, EBV gp42 inh)
CC(=O)c1c(OCC(=O)O)ccc2c(C)cc(=O)oc12	none
Cc1nn(C)c(C(=O)Nc2ccc3c(c2)OCO3)c1[N+](=O)[O-]	none (no result: CHOP inhibitor, WT yeast gro inh, EBV gp42 inh)
CCC(C)[C@H]1CNC(=S)N1CCc1cccc2ccccc12 (stereo not given in full)	none (no result: WT yeast gro inh)
O=C1C=C(c2ccccc2)C[C@@H](c2ccc(Cl)cc2)C1	none (no result: CHOP inhibitor, WT yeast gro inh, EBV gp42 inh)
CCCCC(=O)Nc1nnc(SCC(=O)NC2CC2)s1	none (no result: CHOP inhibitor, WT yeast gro inh, EBV gp42 inh)
CCC(C)[C@H]1CN=C(N)N1CCc1cccc2ccccc12 (stereo not given in full)	MPTP inh 90 (no result: CHOP inhibitor, WT yeast gro inh, EBV gp42 inh) | Rh123 counter inactive | MPTP swell DR 6.5 | MPTP counter DR 30
O=C(/C=C/c1ccc(Cl)cc1Cl)NCCSc1ccccc1	WT yeast gro inh 64, MPTP inh 96 | Rh123 counter 92
O=C(COC(=O)C1CC2C=CC1C2)Nc1cccc(S(=O)(=O)N2CCCCCC2)c1 (stereo not given)	MPTP inh 65 | Rh123 counter 70
COCC(=O)O[C@]1(CCN(C)CCCc2nc3ccccc3[nH]2)CCc2cc(F)ccc2[C@@H]1C(C)C	MPTP inh 93 (no result: WT yeast gro inh) | Rh123 counter inactive
COc1ccc(NC(=O)COC(=O)c2cc([N+](=O)[O-])ccc2N2CCOCC2)cc1	none (no result: CHOP inhibitor, WT yeast gro inh, EBV gp42 inh)
CC(C)c1ccc(NC(=O)CSc2nc3ncccc3[nH]2)cc1	none (no result: CHOP inhibitor, WT yeast gro inh, EBV gp42 inh)
Clc1cccc2c1Sc1ccccc1CC2N1CCNCC1 (stereo not given)	MPTP inh 93 | Rh123 counter inactive
CC(=O)N(C)c1nc(N)n(-c2ccccc2)n1	MPTP inh 107 | Rh123 counter inactive | MPTP swell DR inactive | MPTP counter DR inactive
CC1CCN(CCNC(=O)c2ccc3c(=O)n(Cc4ccc(Cl)cc4)c(=S)[nH]c3c2)CC1	MPTP inh 89.8 (no result: CHOP inhibitor, WT yeast gro inh, EBV gp42 inh) | Rh123 counter inactive
CCc1ccccc1NC(=O)C1C(c2ccccc2)C1(Cl)Cl (stereo not given)	WT yeast gro inh 80.7, MPTP inh 50.7 | Rh123 counter 76.1
Cc1ccc(/C=C2\SC(=S)N(CCC(=O)NNS(=O)(=O)c3ccccc3)C2=O)cc1	none (no result: WT yeast gro inh)
N#Cc1cccc(NC(=O)COc2ccc(-n3ccnc3)cc2)c1	MPTP inh 62.1 | Rh123 counter inactive | MPTP swell DR inactive | MPTP counter DR 18.8
O=C(CSc1nnnn1-c1ccccc1)N1CCc2ccccc21	none
COc1ccc(NC(=O)Nc2nnc(-c3cccs3)s2)cc1	CHOP inhibitor 88, NR3A LBD binder 16, MPTP inh 69 (no result: WT yeast gro inh) | Rh123 counter 69
